Data on 12 compounds can be found in PubChem BioAssay.

The nature of assay [1]: inhibitors of TNFa-induced NFkB p65 translocation, primary screen, imaging, HUVEC, MLSMR starter and 10KST1 sets (AID 438;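 active = inhibition above 20% together with a positive visual image hit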;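 note: compound added about 3h40 before a 20 min TNFalpha stimulation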;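 for inhibition: signal is the nuclear over cytoplasmic p65 intensity ratio per well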). Conditions: HUVEC TNFa-induced p65 nuclear translocation; cell count: measured here: nuclei count (cytotoxicity indicator), at 2.08 µM; inhibition: at 2 µM, stronger effect = higher value, 0% TNFa-plus-vehicle, 100% no-TNFa wells.
Assay [2] is described as follows: endothelial E-selectin expression blockers – imaging, HUVEC, immunofluorescence, MLSMR starter and 10KST1 sets, primary screen (AID 487;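 active = visually confirmed hit in the image check and inhibition above 20%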;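 for inhibition: signal is fraction of cell area covered by stained E-selectin grains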;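 for nuclei count: 100% = median nuclei count of all wells on the same plate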). The settings on record: HUVEC TNFalpha-induced E-selectin immunofluorescence imaging, at 2 µM; inhibition: stronger effect = higher value; nuclei count: measured here: cell number, toxicity.
The nature of assay [3]: Primary imaging screen for DUSP6 inhibitors that restore phospho-Erk in transfected HeLa cells, chemical complementation (AID 609;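 active = compounds giving at least 50% inhibition in the cell-based MKP-3 phosphatase rescue imaging test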;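 for inhibition: phospho-Erk level distribution per well compared with pooled transfected vehicle control wells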). The settings on record: HeLa MKP-3 transfected, phospho-Erk imaging KS statistic, at 10 µM, cells stimulated with TPA for 15 min.
Assay [4] concerns the target Dual specificity protein phosphatase 6 (Homo sapiens) (UniProt Q16828). The assay is described as above. The settings on record: HeLa MKP-3 transfected, phospho-Erk imaging KS statistic; at 10 µM; stronger effect = higher value; cells stimulated with TPA for 15 min.
Assay [5] deals with Voltage-gated potassium channel subunit beta-2 (Rattus norvegicus) (UniProt P62483). As to the kind of experiment: inhibitors of rat Kvbeta2 reductase activity – biochemical, NADPH fluorescence, primary screen (AID 622;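 active = fluorescence slope higher than the sample average by over 3 SD, cut at about -0.22 in these data, passing the limit was not always enough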;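 note: slope of raw intensity against log time taken from 70 to 1610 s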). Conditions: recombinant KvBeta, 4-cyanobenzaldehyde reduction, at 10 µM, stronger effect = higher value.
The target is the same in assay [6]. As to the kind of experiment: enhancers of rat Kvbeta2 NADPH turnover – biochemical, NADPH fluorescence, primary screen (AID 623;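 active = NADPH fluorescence slope more negative than the mean of all samples by about 3 SD, 99.7% confidence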;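 note: fluorescence intensity change per second fitted from 20 to 320 s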). The settings on record: Recombinant KvBeta, NADPH fluorescence decrease slope, 10 min; at 10 µM; stronger effect = lower value.
Assay [7] has as its target Alpha-2C adrenergic receptor (Homo sapiens) (UniProt P18825). As to the kind of experiment: compounds altering alpha2C-coupled GIRK flux – cell-based, HEK293 alpha2C/GIRK1/2, thallium flux, primary screen (AID 624;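 active = fluorescence slope after compound addition differing from the mean of all screened samples at 99.7% confidence, in either direction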;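 note: slope of fluorescence ratio to pre-addition baseline per second over 15 to 24 s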). The settings on record: thallium flux BTC fluorescence, at 10 µM, actives lie on both sides.
A short description of assay [8]: inhibitors of larval lipid processing in zebrafish, primary screen, whole organism, PED6 fluorescence, gall bladder and intestine (AID 686).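 Note: larvae 5 to 7 days old with five fish per well; signal comes from phospholipase A2 cleavage of quenched PED6 carried via bile; overnight exposure to compound and PED6 before scoring.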 The settings on record: Zebrafish larvae PED6 lipid processing, fluorescence scoring; screened at 20 µM (by protocol). The procedure, abridged: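 System: live zebrafish larvae aged 5-7 days, whole organism; measure: graded gall bladder and intestinal fluorescence inhibition per well; incubation: overnight exposure; reagent: ingested quenched lipid PED6 at 100 nM; signal: By-eye fluorescence microscopy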

A short description of assay [9]: loss of swimming-algae plug formation – whole organism, Chlamydomonas reinhardtii, WT vs cilia-less mutant, absorbance, 96-well, primary screen (AID 463189;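 active = inhibition at or above 50% relative to wild type and mutant plate controls; inactive = inhibition below 50%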;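 note: 0% = wild type cc124 cells in DMSO and 100% = ciliumless bld1 mutant cells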). Conditions: Chlamydomonas reinhardtii gravitaxis, OD600 absorbance, 2 days; at 10 µM; stronger effect = higher value.
Setting [10] is: measured here: cell density z-score.
Setting [11] is: measured here: nuclear c-Myc green intensity z-score.
Setting [12] is: measured here: nuclear pErk red intensity z-score, stronger effect = higher value.

Activity calls are given as the source filed them.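 Rule for the calls, unless noted: active = a full or partial loss of lipid-probe fluorescence in the fish gall bladder, intestine or both, judged by eye; inactive = no fluorescence loss, or compound toxic to the fish.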

Usually inhibition stands for the drop in the measured response relative to a control, in per cent.

Chain of Dual specificity protein phosphatase 6 (Homo sapiens) (Q16828 whole entry, looked up): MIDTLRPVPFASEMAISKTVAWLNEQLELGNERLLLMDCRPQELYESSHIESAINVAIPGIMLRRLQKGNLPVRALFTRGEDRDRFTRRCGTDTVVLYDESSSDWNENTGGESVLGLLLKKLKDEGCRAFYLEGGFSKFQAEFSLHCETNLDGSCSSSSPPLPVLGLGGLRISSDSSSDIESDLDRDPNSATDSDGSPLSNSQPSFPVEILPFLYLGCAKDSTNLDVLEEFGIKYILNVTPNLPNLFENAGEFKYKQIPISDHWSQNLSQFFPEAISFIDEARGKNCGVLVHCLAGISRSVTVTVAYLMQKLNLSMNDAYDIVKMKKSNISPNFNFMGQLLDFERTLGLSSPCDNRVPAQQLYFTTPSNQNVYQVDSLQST
Chain of Voltage-gated potassium channel subunit beta-2 (Rattus norvegicus) (P62483 whole entry, looked up): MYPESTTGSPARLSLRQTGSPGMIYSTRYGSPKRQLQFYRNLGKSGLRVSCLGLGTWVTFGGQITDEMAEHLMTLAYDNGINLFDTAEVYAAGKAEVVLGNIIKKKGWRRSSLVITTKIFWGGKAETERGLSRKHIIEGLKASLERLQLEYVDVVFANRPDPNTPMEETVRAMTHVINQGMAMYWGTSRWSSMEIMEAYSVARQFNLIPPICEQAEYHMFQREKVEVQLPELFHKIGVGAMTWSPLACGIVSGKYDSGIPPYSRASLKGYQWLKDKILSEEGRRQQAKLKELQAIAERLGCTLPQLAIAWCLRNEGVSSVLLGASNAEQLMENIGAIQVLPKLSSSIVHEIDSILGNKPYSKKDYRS
Chain of Alpha-2C adrenergic receptor (Homo sapiens) (P18825 whole entry, looked up): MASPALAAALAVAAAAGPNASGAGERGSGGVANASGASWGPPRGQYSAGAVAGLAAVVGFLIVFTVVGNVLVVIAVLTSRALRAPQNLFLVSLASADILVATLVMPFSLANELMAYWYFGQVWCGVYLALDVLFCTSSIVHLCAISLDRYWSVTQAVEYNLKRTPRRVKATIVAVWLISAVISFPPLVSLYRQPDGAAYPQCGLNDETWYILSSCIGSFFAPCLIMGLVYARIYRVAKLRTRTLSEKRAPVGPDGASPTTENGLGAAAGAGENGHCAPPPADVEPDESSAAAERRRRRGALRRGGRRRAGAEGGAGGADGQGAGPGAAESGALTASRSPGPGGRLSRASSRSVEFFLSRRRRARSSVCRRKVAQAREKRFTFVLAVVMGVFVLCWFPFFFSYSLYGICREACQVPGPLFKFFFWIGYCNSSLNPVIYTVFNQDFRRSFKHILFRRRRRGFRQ

Regarding `Cc1ccc2[nH]c3c(NCCN4CCOCC4)ncnc3c2c1`, in [1], the cell count is 558. Further, the inhibition in [1] is -21.5% (inactive); in assay [2], -90.3% (inactive); in [4], -6.06% (inactive); in [9], 2.83% (inactive). This compound displayed a nuclei count in assay [2] of 160%. In addition, the z-score in assay [3] (setting [10]) is -2.07; in assay [3] (setting [11]) it was -0.295; in assay [3] (setting [12]) it was -0.0856. Also, the fluorescence slope in [5] is -0.475 (inactive). Moreover, the NADPH fluorescence slope in assay [6] was -5.9e-05 (inactive). In addition, in assay [7], the slope is 0.00484 (inactive). Also, in [8], the outcome was inactive.
In the case of `CN1CCN(CCC(=O)N2c3ccccc3Sc3ccc(Cl)cc32)CC1`, the cell count in assay [1] came to 450. Also, the inhibition in [1] was -3.2% (inactive); in [2], -122% (inactive); in assay [4] it was 0.671% (inactive); in [9] it was 15.9% (inactive). In assay [2], this compound showed a nuclei count of 176%. The results for the z-score in assay [3] (setting [10]), in [3] (setting [11]) and in [3] (setting [12]) were 0.831, 0.747 and -0.386, respectively. Also, the fluorescence slope in assay [5] is -0.432 (inactive). In addition, the NADPH fluorescence slope in [6] was -5.3e-05 (inactive). The slope in assay [7] was 0.00551 (inactive). In [8], the result was inactive.
As to `CCC1(C)Cc2c(sc3[nH]c(=O)[nH]c(=O)c23)CS1` (stereo unspecified), the cell count in assay [1] stood at 666. Moreover, the inhibition is -8.2% (inactive) in assay [1], -11.4% (inactive) in [2], 1.75% (inactive) in assay [4] and 2.21% (inactive) in assay [9]. The compound also returned a nuclei count in assay [2] of 170%. Besides, the z-score in assay [3] (setting [10]) was 0.81; in [3] (setting [11]), -1.43; in assay [3] (setting [12]) it was -0.857. Also, the fluorescence slope in assay [5] is -0.519 (inactive). The NADPH fluorescence slope in assay [6] was -4.7e-05 (inactive). In [7], the slope is 0.00488 (inactive). In assay [8], the call was inactive.
Regarding `CSc1nnc(C)c(=O)[nH]1`, the cell count in assay [1] came out at 627. Besides, the inhibition in assay [1] is 3.2% (inactive); in [2] it was -23.8% (inactive); in assay [4], -1.12% (inactive); in assay [9], 6% (inactive). Further, the nuclei count in [2] came out at 149%. Moreover, the z-score in assay [3] (setting [10]) was 0.361; in assay [3] (setting [11]), -1.1; in [3] (setting [12]), -0.0421. For the same compound, in [5], the fluorescence slope was -0.463 (inactive). Moreover, the NADPH fluorescence slope in [6] was -0.000266 (inactive). Also, the slope in assay [7] was 0.00552 (inactive). Besides, the result in [8] was inactive.
Turning to `CCN=C1SC(C(=O)Nc2ccc(Cl)c(Cl)c2)CC(=O)N1CC` (stereo unspecified), the cell count in [1] worked out at 388. Besides, the inhibition is -0.4% (inactive) in [1], -56.6% (inactive) in [2], 7.42% (inactive) in assay [4] and 0.946% (inactive) in assay [9]. The compound also showed a nuclei count in [2] of 133%. Further, the z-score in [3] (setting [10]) was 1.74; in assay [3] (setting [11]), -1.1; in assay [3] (setting [12]), -1.57. Besides, the fluorescence slope in assay [5] is -0.423 (inactive). Besides, in assay [6], the NADPH fluorescence slope is -0.000131 (inactive). Further, the slope in [7] was 0.00577 (inactive). In addition, in assay [8], the compound was called inactive.
As to `Cc1nc2sc3c(NCc4ccco4)ncnc3c2c2c1COC(C)(C)C2`, the cell count in [1] came to 595. Moreover, the inhibition was -11% (inactive) in assay [1], -84.2% (inactive) in [2], -2.69% (inactive) in assay [4] and 45.7% (inactive) in [9]. Besides, the nuclei count in [2] came to 181%. In addition, the values for the z-score in assay [3] (setting [10]), in [3] (setting [11]) and in [3] (setting [12]) were -1.22, -0.424 and 1.05, respectively. In addition, the fluorescence slope in assay [5] was -0.373 (inactive). In addition, the NADPH fluorescence slope in assay [6] is -3e-05 (inactive). Further, the slope in assay [7] is 0.00585 (inactive). The compound was called inactive in assay [8].
`COc1ccc(C=NCCC2(O)CC(C)N(C)CC2C)cc1` (stereo unspecified): the cell count in [1] came to 340. Further, the inhibition in assay [1] is -16.4% (inactive); in assay [2], -85.1% (inactive); in assay [4], -7.01% (inactive); in assay [9], 7.82% (inactive). The nuclei count in [2] was found to be 131%. The z-score was 0.907 in [3] (setting [10]), -0.705 in assay [3] (setting [11]) and -1.22 in [3] (setting [12]). In addition, the fluorescence slope in [5] is -0.427 (inactive). Further, the NADPH fluorescence slope in [6] was -6e-05 (inactive). In addition, the slope in assay [7] was 0.00607 (inactive). The compound was called inactive in assay [8].
Take `CCOc1ccc(C2C(C#N)=C(N)SC(N)=C2C#N)cc1OC`: the cell count in assay [1] was determined as 654. For the same compound, the inhibition in assay [1] was -21.3% (inactive); in [2] it was 22.8% (inactive); in assay [4], -3.95% (inactive); in assay [9], 5.29% (inactive). The nuclei count in [2] stood at 177%. Moreover, the z-score in assay [3] (setting [10]) is 0.539; in [3] (setting [11]), -1.2; in [3] (setting [12]), 0.0794. Further, the fluorescence slope in assay [5] was -0.291 (inactive). Moreover, the NADPH fluorescence slope in [6] was -3e-05 (inactive). For the same compound, the slope in assay [7] is 0.00675 (inactive). Moreover, the compound was called inactive in assay [8].
Turning to `CCC12CN3CC(CC)(CN(C1)C3c1c(O)ccc3ccccc13)C2=O` (stereo unspecified), the cell count in assay [1] amounted to 585. The inhibition in [1] was -1.9% (inactive); in assay [2], -44.2% (inactive); in assay [4] it was 9.82% (inactive); in assay [9], 6.95% (inactive). The same compound registered a nuclei count in assay [2] of 185%. Further, the z-score in assay [3] (setting [10]) is -0.501; in [3] (setting [11]), 0.162; in assay [3] (setting [12]), 0.594. For the same compound, the fluorescence slope in [5] is -0.336 (inactive). For the same compound, the NADPH fluorescence slope in assay [6] is 5.6e-06 (inactive). In assay [7], the slope is 0.00425 (inactive). Besides, the outcome in assay [8] was inactive.
Consider `Cc1nnc2n(-c3ccccc3)c(=O)c3c4c(sc3n12)CC(C)CC4` (stereo unspecified), for which the cell count in assay [1] worked out at 573. Also, the inhibition in assay [1] is -1.3% (inactive); in assay [2], 37.3% (inactive); in [4] it was 16.1% (inactive); in [9] it was -24.5% (inactive). The nuclei count in assay [2] turned out to be 92.6%. In addition, the values for the z-score in [3] (setting [10]), in [3] (setting [11]) and in [3] (setting [12]) were -0.0616, 0.767 and -0.493, respectively. Also, the fluorescence slope in [5] is -0.396 (inactive). In addition, the NADPH fluorescence slope in assay [6] is 1.3e-06 (inactive). Besides, the slope in assay [7] is 0.00538 (inactive). Further, the call in assay [8] was inactive.
On to `COc1ccc(NC(=O)Nc2cccc(C(=O)N3CCOCC3)c2)cc1OC`, for which the cell count in [1] was determined as 543. Also, the inhibition in assay [1] was 0% (inactive); in [2], -176% (inactive); in assay [4], 12.3% (inactive); in [9] it was 12.3% (inactive). Moreover, the nuclei count in [2] was determined as 131%. For the same compound, the figures for the z-score in assay [3] (setting [10]), in assay [3] (setting [11]) and in assay [3] (setting [12]) were 0.702, -0.546 and -0.00586, respectively. The fluorescence slope in assay [5] was -0.527 (inactive). Further, the NADPH fluorescence slope in assay [6] was -7.4e-05 (inactive). For the same compound, in assay [7], the slope was 0.00529 (inactive). The result in assay [8] was inactive.
For the compound `CC(C)OC(=O)c1sc2nc3c(cc2c1N)C(=O)CCC3`, the cell count in assay [1] stood at 334. The inhibition in assay [1] was -8% (inactive); in [2], -109% (inactive); in assay [4], 9.42% (inactive); in assay [9], -4.23% (inactive). Also, the nuclei count in [2] stood at 159%. For the same compound, the z-score in assay [3] (setting [10]) is 1.59; in assay [3] (setting [11]) it was -1.25; in assay [3] (setting [12]), -0.674. For the same compound, the fluorescence slope in [5] is -0.403 (inactive). Also, the NADPH fluorescence slope in assay [6] was -9.2e-05 (inactive). Also, the slope in assay [7] is 0.0073 (inactive). Also, the outcome in assay [8] was inactive.
